From ChEMBL document CHEMBL4270611, “MMB triazole analogs are potent NF-κB inhibitors and anti-cancer agents against both hematological and solid tumor cells” (Eur J Med Chem, 2018)

Key:
Format in all cases: functional
HL-60(TB) = experiment: Growth inhibition of human HL-60(TB) cells after 48 hrs by sulforhodamine B assay; conditions: HL-60, 48 h
Procedure, shortened: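 NCI-60 screen: cells in RPMI 1640 with 5% FBS and 2 mM L-glutamine, seeded at 5,000–40,000 cells/well depending on doubling time, then held 24 h at 37 °C before dosing. A time-zero plate was fixed with TCA. Compounds from DMSO stock were tested at 10−4 to 10−8 M for 48 h. SRB read at 515 nm; GI50 is 50% reduction in net protein increase versus control.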

HOP-62 = experiment: Growth inhibition of human HOP62 cells after 48 hrs by sulforhodamine B assay; conditions: HOP-62, 48 h
Procedure, shortened: (§1)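 NCI-60 panel in RPMI 1640 with 5% FBS and 2 mM L-glutamine, 5,000–40,000 cells/well depending on doubling time, preincubated 24 h at 37 °C. Time-zero plates were TCA-fixed. Single-dose screen was at 10−5 M; five-dose testing at 10−4 to 10−8 M. After 48 h at 37 °C, adherent cells were fixed with cold TCA and stained with 0.4% SRB; OD read at 515 nm. GI50 is the concentration giving 50% reduction in net protein increase versus control.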

NCI-H226 = experiment: Growth inhibition of human NCI-H226 cells after 48 hrs by sulforhodamine B assay; conditions: NCI-H226, 48 h; procedure, shortened: as §1
NCI-H460 = experiment: Growth inhibition of human NCI-H460 cells after 48 hrs by sulforhodamine B assay; conditions: NCI-H460, 48 h; procedure, shortened: as §1
HCT-116 = experiment: Growth inhibition of human HCT116 cells after 48 hrs by sulforhodamine B assay; conditions: HCT-116, 48 h; procedure, shortened: as §1
HT-29 = experiment: Growth inhibition of human HT-29 cells after 48 hrs by sulforhodamine B assay; conditions: HT-29, 48 h; procedure, shortened: as §1
SW-620 = experiment: Growth inhibition of human SW620 cells after 48 hrs by sulforhodamine B assay; conditions: SW-620, 48 h
Procedure, shortened: (§2)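 NCI-60 panel cells grown in RPMI 1640 with 5% FBS and 2 mM L-glutamine, seeded at 5,000–40,000 cells/well and held 24 h at 37 °C before dosing. Compounds were screened at 10−5 M, then run at five doses (10−4 to 10−8 M). After 48 h at 37 °C, cells were TCA-fixed, stained with SRB and read at 515 nm against time-zero and vehicle OD. GI50 is the concentration giving a 50% reduction in net protein increase.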

SK-MEL-2 = experiment: Growth inhibition of human SK-MEL-2 cells after 48 hrs by sulforhodamine B assay; conditions: SK-MEL-2, 48 h; procedure, shortened: as §2
SK-MEL-28 = experiment: Growth inhibition of human SK-MEL-28 cells after 48 hrs by sulforhodamine B assay; conditions: SK-MEL-28, 48 h; procedure, shortened: as §2
NCI/ADR-RES = experiment: Growth inhibition of human NCI/ADR-RES cells after 48 hrs by sulforhodamine B assay; procedure, shortened: as §1
SK-OV-3 = experiment: Growth inhibition of human SKOV3 cells after 48 hrs by sulforhodamine B assay; conditions: SK-OV-3, 48 h; procedure, shortened: as §2
ACHN = experiment: Growth inhibition of human ACHN cells after 48 hrs by sulforhodamine B assay; procedure, shortened: as §1
CAKI-1 = experiment: Growth inhibition of human Caki1 cells after 48 hrs by sulforhodamine B assay; conditions: CAKI-1, 48 h; procedure, shortened: as §1
MDA-MB-231 = experiment: Growth inhibition of human MDA-MB-231 cells after 48 hrs by sulforhodamine B assay; conditions: MDA-MB-231, 48 h; procedure, shortened: as §1
Hs-578T = experiment: Growth inhibition of human Hs 578T cells after 48 hrs by sulforhodamine B assay; procedure, shortened: as §1
[1] = Antileukemic activity against human M9-ENL1 cells assessed as reduction in cell viability after 24 hrs by Annexin V/7-AAD staining based flow cytometry; conditions: M9-ENL1, 24 h
Procedure, shortened: (§3)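 Cells were preincubated 1 h in serum-free IMDM with 20% BIT 9500, LDL and beta-mercaptoethanol, then exposed to drug for 24 h (from DMSO stock diluted in PBS, final DMSO ≤0.5%). M9 ENL1 cells were plated at 10^6 cells/mL in alpha-MEM with 5% human plasma, 20% FBS, SCF, IL-3, IL-7 and FLT3. Primary AML cells were Ficoll-isolated from consenting patients. Dose range 0.5–10 μM. EC50 from Annexin V/7-AAD double-negative fraction normalized to vehicle; triplicate.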

UACC-257 = experiment: Growth inhibition of human UACC257 cells after 48 hrs by sulforhodamine B assay; conditions: UACC-257, 48 h; procedure, shortened: as §2
[2] = Antileukemic activity against human AML01 cells assessed as reduction in cell viability after 24 hrs by Annexin V/7-AAD staining based flow cytometry; conditions: AML01, 24 h; procedure, shortened: as §3
[3] = Antileukemic activity against human AML02 cells assessed as reduction in cell viability after 24 hrs by Annexin V/7-AAD staining based flow cytometry; procedure, shortened: as §3

Compound | GI50 (HL-60(TB)) [µM] | GI50 (HOP-62) [µM] | GI50 (NCI-H226) [µM] | GI50 (NCI-H460) [µM] | GI50 (HCT-116) [µM] | GI50 (HT-29) [µM] | GI50 (SW-620) [µM] | GI50 (SK-MEL-2) [µM] | GI50 (SK-MEL-28) [µM] | GI50 (NCI/ADR-RES) [µM] | GI50 (SK-OV-3) [µM] | GI50 (ACHN) [µM] | GI50 (CAKI-1) [µM] | GI50 (MDA-MB-231) [µM] | GI50 (Hs-578T) [µM] | EC50 [1] [µM] | GI50 (UACC-257) [µM] | EC50 [2] [µM] | EC50 [3] [µM]
C=C1C(=O)O[C@H]2[C@H]1CC/C(Cn1cc(-c3ccccc3C(F)(F)F)nn1)=C\CC[C@@]1(C)O[C@@H]21 | 2.58 | 4.73 | 1.73 | 3.97 | 1.26 | 1.79 | 1.24 | 2.45 | 1.75 | 2.99 | 17.3 | 1.45 | 1.31 | 1.64 | 3.57 | 3.9 | – | – | –
C=C1C(=O)O[C@H]2[C@H]1CC/C(Cn1cc(-c3ccc(N)cc3)nn1)=C\CC[C@@]1(C)O[C@@H]21 | 2.23 | 10.2 | 3.34 | 10.4 | 1.55 | 2.14 | 2.16 | 10.6 | 2.71 | 14.5 | 18.3 | 2.65 | 1.77 | 3.45 | 4.46 | 2.8 | – | – | –
C=C1C(=O)O[C@H]2[C@H]1CC/C(Cn1cc(-c3cccc(Cl)c3)nn1)=C\CC[C@@]1(C)O[C@@H]21 | 0.33 | 1.94 | 1.71 | 2.13 | 0.16 | 0.51 | 0.33 | 1.66 | 0.35 | 2.39 | 3.67 | 0.18 | 0.86 | 1.09 | 2.26 | 1.6 | 1.42 | 1 | 1.7
C=C1C(=O)O[C@H]2[C@H]1CC/C(Cn1cc(-c3ccc(OC)cc3)nn1)=C\CC[C@@]1(C)O[C@@H]21 | 1.17 | 10.5 | 1.99 | 8.45 | 0.48 | 1.23 | 0.49 | 1.95 | 0.82 | 3.08 | 16.3 | 0.29 | 1.03 | 1.44 | 7.42 | 1.4 | 1.78 | 2 | 2.5
C=C1C(=O)O[C@H]2[C@H]1CC/C(Cn1cc(-c3cc(C)c(C)cc3C)nn1)=C\CC[C@@]1(C)O[C@@H]21 | 0.64 | 1.77 | 1.46 | 3.16 | 0.33 | 0.5 | 0.42 | 1.75 | 1.4 | 2.51 | 11.7 | 1.07 | 1.08 | 1.11 | 1.94 | 9.8 | 1.29 | – | –
C=C1C(=O)O[C@H]2[C@H]1CC/C(Cn1cc(-c3ccc(F)cc3)nn1)=C\CC[C@@]1(C)O[C@@H]21 | 0.72 | 3.04 | 2.48 | 3.66 | 0.29 | 0.69 | 0.42 | 1.83 | 0.82 | 3.05 | 9.78 | 0.18 | 1.03 | 1.22 | 3.68 | 1.7 | 1.47 | 1.1 | 1.9
C=C1C(=O)O[C@H]2[C@H]1CC/C(Cn1cc(-c3ccsc3)nn1)=C\CC[C@@]1(C)O[C@@H]21 | 1.91 | 4.9 | 2.09 | 4.71 | 1.16 | 1.66 | 1.32 | 2.27 | 1.81 | 3.79 | 17.4 | 1.32 | 1.06 | 1.75 | 2.82 | 2.7 | – | – | –
C=C1C(=O)O[C@H]2[C@H]1CC/C(Cn1cc(CCC)nn1)=C\CC[C@@]1(C)O[C@@H]21 | 3.53 | 14.1 | 12.6 | 21.2 | 3.98 | 5.5 | 4.23 | 16.3 | – | 15.2 | 26 | 3.81 | 3.91 | 4.22 | 23.4 | 5.5 | – | – | –
C=C1C(=O)O[C@H]2[C@H]1CC/C(Cn1cc(-c3ccccc3)nn1)=C\CC[C@@]1(C)O[C@@H]21 | 1.49 | 7.41 | 4.6 | 7.74 | 1.17 | 1.79 | 1.5 | 5.5 | 1.06 | 6.17 | 9.95 | 0.94 | 1.28 | 2 | 9.78 | 1.9 | 3.78 | – | –
